From ChEMBL document CHEMBL1139132, “N-caffeoylphenalkylamide derivatives as bacterial efflux pump inhibitors” (2007)
In brackets after ≈: the same amount, converted by molar mass.

How the values were obtained:
Format in all cases: functional
Staphylococcus aureus [1] = assay: Inhibition of NorA pump in fluoroquinolone-resistant Staphylococcus aureus SA1199B assessed as drug level causing 4-fold reduction of Norfloxacin MIC
Procedure, shortened: (§1)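 SA-1199B, which overexpresses NorA, tested by dilution MIC. Norfloxacin MIC measured with and without added test agent. Potentiation expressed as the fold reduction of the norfloxacin MIC relative to norfloxacin alone, at the stated agent concentration.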

Staphylococcus aureus [2] = assay: Inhibition of NorA pump in fluoroquinolone-resistant Staphylococcus aureus SA1199B assessed as drug level causing reduction of Norfloxacin MIC; procedure, shortened: as §1
Staphylococcus aureus [3] = assay: Antimicrobial activity against fluoroquinolone-resistant Staphylococcus aureus SA1199B
Procedure, shortened: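 S. aureus SA-1199B, which overexpresses the NorA MDR efflux pump. MIC determined by the standard dilution method for aerobically growing bacteria.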

Staphylococcus aureus [4] = assay: Inhibition of NorA pump in fluoroquinolone-resistant Staphylococcus aureus SA1199B assessed as drug level causing 8-fold reduction of Norfloxacin MIC; procedure, shortened: as §1
Staphylococcus aureus [5] = assay: Inhibition of NorA pump in fluoroquinolone-resistant Staphylococcus aureus SA1199B assessed as drug level causing 16-fold reduction of Norfloxacin MIC; procedure, shortened: as §1
Staphylococcus aureus [6] = assay: Inhibition of NorA pump in fluoroquinolone-resistant Staphylococcus aureus SA1199B assessed as drug level causing 2-fold reduction of Norfloxacin MIC; procedure, shortened: as §1

Row | Structure (SMILES) | Activity (Staphylococcus aureus [1]) [µM] | MIC (Staphylococcus aureus [3]) [µM] | Activity (Staphylococcus aureus [4]) [µM] | also measured
1 | COc1ccc(/C=C/C(=O)NCCc2ccccc2)cc1OC | 322 | – | – | –
2 | COc1ccc(CCC(=O)NCCc2ccc(O)c(O)c2)cc1OC | – | – | – | Activity (Staphylococcus aureus [2]): 290 µM
3 | COc1ccc(/C=C/C(=O)NCCc2c[nH]c3ccccc23)cc1OC | 29 | > 366 | 57 | Activity (Staphylococcus aureus [5]): 286 µM
4 | COc1ccc(/C=C/C(=O)NCCc2ccc(O)c(O)c2)cc1OC | 146 | – | 292 | –
5 | COc1ccc(/C=C/C(=O)NCCc2ccc(OC)c(OC)c2)cc1OC | – | – | 162 | Activity (Staphylococcus aureus [6]): 54 µM
6 | COc1cc(/C=C/C(=O)NCCc2ccc(O)c(O)c2)cc(OC)c1OC | 268 | – | – | –
7 | COc1ccc(/C=C/C(=O)NCCc2cc(O)c(O)c(O)c2)cc1OC | – | 356 (≈ 128 µg/mL) | – | Activity (Staphylococcus aureus [2]): 56 µM
8 | O=C(/C=C/c1ccccc1)NCCc1ccc(O)c(O)c1 | 70 | > 452 | – | Activity (Staphylococcus aureus [5]): 353 µM
9 | O=C(/C=C/c1ccc(O)c(O)c1)NCCc1ccc(O)c(O)c1 | 63 | ≥ 406 | 317 | –
10 | CCn1cc(C(=O)O)c(=O)c2cc(F)c(N3CCNCC3)cc21 [NORFLOXACIN] | – | 100 (≈ 31.9 µg/mL) | – | –
11 | COC(=O)[C@H]1[C@H]2C[C@@H]3c4[nH]c5cc(OC)ccc5c4CCN3C[C@H]2C[C@@H](OC(=O)c2cc(OC)c(OC)c(OC)c2)[C@@H]1OC [RESERPINE] | – | – | – | MIC (Staphylococcus aureus [4]; Staphylococcus aureus, SA1199B): 33 µM (≈ 20.1 µg/mL)
